Experimental data reported in ChEMBL document CHEMBL1123632, “Cardiotonic agents. 7. Inhibition of separated forms of cyclic nucleotide phosphodiesterase from guinea pig cardiac muscle by 4,5-dihydro-6-[4-(1H-imidazol-1-yl)phenyl]-3(2H)-pyridazinones and related compounds. Structure-activity relationships and correlation with in vivo positive inotropic …” (J Med Chem, 1987).

What was measured:
[1] = molecular target: T1, cGMP-dependent 3',5'-cyclic phosphodiesterase (Homo sapiens, UniProt O00408); experiment: Inhibition of cAMP PDE II enzyme in guinea pig at 1E-5M concentration; settings: Cavia porcellus; target entry is the homologue from another species
T1 sequence (O00408 whole entry): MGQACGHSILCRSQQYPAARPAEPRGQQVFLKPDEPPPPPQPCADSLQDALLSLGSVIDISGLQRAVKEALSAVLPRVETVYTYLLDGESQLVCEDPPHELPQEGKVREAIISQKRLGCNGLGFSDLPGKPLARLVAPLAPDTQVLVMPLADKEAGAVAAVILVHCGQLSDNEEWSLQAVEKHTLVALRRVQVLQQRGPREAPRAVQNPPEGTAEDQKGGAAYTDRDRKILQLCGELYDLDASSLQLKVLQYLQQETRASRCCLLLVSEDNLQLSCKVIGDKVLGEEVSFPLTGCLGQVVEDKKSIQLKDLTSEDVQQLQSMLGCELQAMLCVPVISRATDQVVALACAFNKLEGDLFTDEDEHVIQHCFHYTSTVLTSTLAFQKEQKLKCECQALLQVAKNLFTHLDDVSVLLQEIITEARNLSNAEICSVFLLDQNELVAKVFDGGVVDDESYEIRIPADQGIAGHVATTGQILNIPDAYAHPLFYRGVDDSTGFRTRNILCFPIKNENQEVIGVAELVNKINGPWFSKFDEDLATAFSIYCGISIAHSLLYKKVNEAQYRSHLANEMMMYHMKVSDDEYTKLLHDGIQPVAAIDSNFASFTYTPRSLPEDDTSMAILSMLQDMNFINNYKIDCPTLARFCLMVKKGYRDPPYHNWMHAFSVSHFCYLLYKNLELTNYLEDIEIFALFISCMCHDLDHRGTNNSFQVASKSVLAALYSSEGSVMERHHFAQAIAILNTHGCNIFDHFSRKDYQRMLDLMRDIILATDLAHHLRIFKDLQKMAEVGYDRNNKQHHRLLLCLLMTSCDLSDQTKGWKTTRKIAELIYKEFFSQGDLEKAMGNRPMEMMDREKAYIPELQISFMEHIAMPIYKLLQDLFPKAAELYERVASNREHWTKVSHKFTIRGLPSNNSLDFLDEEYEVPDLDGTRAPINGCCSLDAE

[2] = molecular target: T1, cGMP-dependent 3',5'-cyclic phosphodiesterase; experiment: Inhibition of cGMP PDE II enzyme in guinea pig at 1E-5M concentration; settings: Cavia porcellus; target entry is the homologue from another species
Phosphodiesterase 3 [3] = molecular target: T2, Phosphodiesterase 3 (Homo sapiens, UniProt Q14432+Q13370); experiment: Inhibition of cAMP PDE III enzyme in guinea pig at 1E-5M concentration; format: protein assay; settings: Cavia porcellus; target entry is the homologue from another species
Phosphodiesterase 1 [4] = molecular target: T3, Phosphodiesterase 1 (Homo sapiens, UniProt P54750+Q01064+Q14123); experiment: Inhibition of cAMP PDE I enzyme in guinea pig at 1E-5M concentration; format: protein assay; settings: Cavia porcellus; target entry is the homologue from another species
Phosphodiesterase 1 [5] = molecular target: T3, Phosphodiesterase 1; experiment: Inhibition of cGMP PDE I enzyme in guinea pig at 1E-5M concentration; format: protein assay; settings: Cavia porcellus; target entry is the homologue from another species
Phosphodiesterase 3 [6] = molecular target: T2, Phosphodiesterase 3; experiment: Inhibition of cAMP PDE III enzyme in guinea pig at 1E-4M concentration.; format: protein assay; settings: Cavia porcellus; target entry is the homologue from another species
Canis familiaris = species: Canis familiaris; experiment: Effective dose required to increase myocardial contractility in dog.; format: functional; settings: Canis lupus familiaris, Myocardium
Procedure, shortened: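 Anesthetized mongrel dogs (either sex): pentobarbital 35 mg/kg iv, then 5 mg kg⁻¹ h⁻¹ infusion. After 30-min control, compound in saline or dilute HCl/NaOH diluted with saline given iv over 1 min, cumulative half-log doses (typically four to six), 10–30 min apart.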

Phosphodiesterase 1 [7] = molecular target: T3, Phosphodiesterase 1; experiment: Inhibition of cAMP PDE I enzyme in guinea pig at 1E-4M concentration.; format: protein assay; settings: Cavia porcellus; target entry is the homologue from another species
[8] = molecular target: T1, cGMP-dependent 3',5'-cyclic phosphodiesterase; experiment: Inhibitory concentration against cAMP PDE II enzyme in guinea pig; design: species or system Cavia porcellus; settings: target entry is the homologue from another species
[9] = molecular target: T1, cGMP-dependent 3',5'-cyclic phosphodiesterase; experiment: Inhibitory concentration against cGMP PDE II enzyme in guinea pig; design: species or system Cavia porcellus; settings: target entry is the homologue from another species
Phosphodiesterase 1 [10] = molecular target: T3, Phosphodiesterase 1; experiment: Inhibition of cGMP PDE I enzyme in guinea pig at 1E-4M concentration; format: protein assay; settings: Cavia porcellus; target entry is the homologue from another species
[11] = molecular target: T1, cGMP-dependent 3',5'-cyclic phosphodiesterase; experiment: Inhibition of cGMP PDE II enzyme in guinea pig at 1E-4M concentration; settings: Cavia porcellus; target entry is the homologue from another species
Phosphodiesterase 3 [12] = molecular target: T2, Phosphodiesterase 3; experiment: Inhibitory concentration against cAMP PDE III enzyme in guinea pig; format: protein assay, Cavia porcellus; settings: target entry is the homologue from another species
PDE II (Cavia porcellus) = experiment: Inhibition of cAMP PDE II enzyme in guinea pig at 1E-4M concentration.
[13] = Ratio of IC50 values for PDE III and PDE II.
PDE I (Cavia porcellus) [14] = experiment: Inhibitory concentration against cGMP PDE I enzyme in guinea pig
PDE I (Cavia porcellus) [15] = experiment: Inhibitory concentration against cAMP PDE I enzyme in guinea pig

SMILES | inhibition [1] [%] | inhibition [2] [%] | inhibition (Phosphodiesterase 3 [3]) [%] | inhibition (Phosphodiesterase 1 [4]) [%] | inhibition (Phosphodiesterase 1 [5]) [%] | inhibition (Phosphodiesterase 3 [6]) [%] | ED50 (Canis familiaris) [mg/kg] | inhibition (Phosphodiesterase 1 [7]) [%] | IC50 [8] [µM] | IC50 [9] [µM] | inhibition (Phosphodiesterase 1 [10]) [%] | inhibition [11] [%] | IC50 (Phosphodiesterase 3 [12]) [µM] | inhibition (PDE II (Cavia porcellus)) [%] | Ratio [13] | IC50 (PDE I (Cavia porcellus) [14]) [µM] | IC50 (PDE I (Cavia porcellus) [15]) [µM]
NC(=O)c1cc(-c2ccc(-n3ccnc3)cc2)nnc1O | 18 | 15 | 24 | 11 | 16 |  |  |  |  |  |  |  |  |  |  |  | 
O=C1CCC(c2ccc(NC3=NCCN3)cc2)=NN1 | 28 | 16 | 58 | 33 | 33 |  |  |  |  |  |  |  |  |  |  |  | 
Oc1ccc(-c2ccc(-c3ncc[nH]3)cc2)nn1 | 10 | 7 | 51 | 8 | 10 | 69 | 0.017 | 18 | 190 | 180 | 23 | 41 | 12 |  |  |  | 
O=C1CCC(c2ccc(NC3=NCCO3)cc2)=NN1 | 9 | 4 | 54 | 3 | 6 | 68 |  | 26 |  |  | 12 | 31 |  | 36 |  |  | 
CCc1nc(C)c(Br)n1-c1ccc(-c2ccc(O)nn2)cc1 |  |  |  | 20 |  |  |  | 64 |  |  |  |  |  |  |  |  | 
NNC(=O)c1cc(-c2ccc(-n3ccnc3)cc2)nnc1O | 20 | 12 | 21 | 6 | 4 |  |  |  |  |  |  |  |  |  |  |  | 
O=C1CCC(c2ccc(-c3nn[nH]n3)cc2)=NN1 | 37 | 29 | 86 | 21 | 20 |  |  |  |  |  |  |  |  |  |  |  | 
CSc1nccn1-c1ccc(C2=NNC(=O)CC2)cc1 | 10 | 12 | 57 | 7 | 13 |  |  |  |  |  |  |  |  |  |  |  | 
CC1(C)CC(c2ccc(-n3ccnc3)cc2)=NNC1=O | 22 | 13 | 27 | 7 | 2 |  |  |  |  |  |  |  |  |  |  |  | 
O=C1NN=C(c2ccc(-n3ccnc3)cc2)C2CCCCC12 (configuration not stated) | 14 | 8 | 8 | 1 | 2 | 34 | 1 | 22 | 150 | 130 | 16 | 44 | 220 |  |  |  | 
CCC1CC(=O)NN=C1c1ccc(-n2ccnc2)cc1 (configuration not stated) | 5 | 13 | 18 | 1 | 1 | 54 | 1 | 2 | 100 | 71 | 8 | 40 | 74 | 35 | 740 | > 1000 | > 1000
O=C1CCC(c2ccc(-n3ccnc3)cc2)=NN1Cc1ccccc1 | 22 | 18 | 47 | 1 | 13 | 79 |  | 39 |  |  | 33 | 70 |  | 70 |  |  | 
O=C1CCC(c2ccc(-n3cnc4c3CCCC4)cc2)=NN1 | 20 | 22 | 60 | 8 | 7 | 87 | 0.064 | 38 | 49 | 39 | 37 | 69 | 1.1 |  |  |  | 
O=C1CCC(c2ccc(NC3=NCCS3)cc2)=NN1 | 31 | 33 | 58 | 18 | 20 |  |  |  |  |  |  |  |  |  |  |  | 
Cn1nc(-c2ccc(-n3ccnc3)cc2)ccc1=O | 16 | 12 | 20 | 1 | 9 |  |  |  |  |  |  |  |  |  |  |  | 
Oc1ccc(-c2ccc(-n3cnc4c3CCCC4)cc2)nn1 |  |  |  | 30 | 27 |  |  | 52 |  |  | 56 |  |  |  |  |  | 
CC1(C)CC(=O)NN=C1c1ccc(-n2ccnc2)cc1 | 17 | 6 | 47 | 2 | 5 |  |  |  |  |  |  |  |  |  |  |  | 
O=C1CCC(c2ccc(-n3cccn3)cc2)=NN1 | 27 | 27 |  | 12 | 15 |  |  |  |  |  |  |  |  |  |  |  | 
Cc1csc(Nc2ccc(C3=NNC(=O)CC3)cc2)n1 | 23 | 23 | 58 | 7 | 2 |  |  |  |  |  |  |  |  |  |  |  | 
Cc1cc(O)nnc1-c1ccc(-n2ccnc2)cc1 | 4 | 8 | 26 | 0 | 4 | 64 | 1.1 | 24 |  |  | 14 | 39 | 50 |  |  |  | 
CN1N=C(c2ccc(-n3ccnc3)cc2)CCC1=O | 5 | 1 | 13 | 1 | 3 | 47 | 1 | 22 | 370 | 280 | 26 | 32 | 110 | 33 | 297 | > 1000 | > 1000
Cc1[nH]c(=O)c(C#N)cc1-c1ccncc1 [MILRINONE] |  |  |  |  |  |  | 0.037 |  |  |  |  |  |  |  |  |  | 
O=C1CCC(c2ccc(-n3cccc3)cc2)=NN1 | 20 | 21 | 68 | 0 | 13 |  |  |  |  |  |  |  |  |  |  |  | 
Cc1cc(=O)[nH]nc1-c1ccc(-n2ccnc2)cc1 |  |  |  |  |  |  |  |  | 210 | 170 |  |  |  |  |  |  | 
CCc1nc(C)cn1-c1ccc(C2=NNC(=O)CC2)cc1 | 14 | 9 | 59 | 9 | 7 | 76 | 0.1 | 51 | 170 | 92 | 53 | 44 | 3.5 |  |  |  | 
CC(=O)OCCN1N=C(c2ccc(-n3ccnc3)cc2)CCC1=O | 23 | 11 | 16 | 1 | 5 |  |  |  |  |  |  |  |  |  |  |  | 
O=C1CCC(c2ccc(-n3cnnc3)cc2)=NN1 | 25 | 21 | 70 | 29 | 20 |  |  |  |  |  |  |  |  |  |  |  | 
O=C1CCC(c2ccc(-n3cnc(CO)c3)cc2)=NN1 | 6 | 5 | 59 | 1 |  | 68 | 0.034 | 9 | 480 | 350 | 9 | 23 | 4.1 |  |  |  | 
